A selection: hits, their analogues and other compounds. The true share with any hit is near 1.7%.
DNMT1 inh: blocks human DNA methyltransferase DNMT1 | DNMT1 molecular beacon, Hinp1I cleavage, fluorescence | P26358 | inhibition (reported as % activation of signal), % at 10 µM | 0.83% of 360,000 active | AID 588458; in the data active = inhibition above about 50%
SUMO1-SIM PPI: modulators of human SUMO1-mediated protein-protein interactions | SUMO1 binding to a labelled peptide, TR-FRET, 1 h | inhibition, % at 20 µM | 0.33% of 360,000 active | AID 602429; in the data active = inhibition above about 37%
Target sequence (P63165 whole entry, looked up): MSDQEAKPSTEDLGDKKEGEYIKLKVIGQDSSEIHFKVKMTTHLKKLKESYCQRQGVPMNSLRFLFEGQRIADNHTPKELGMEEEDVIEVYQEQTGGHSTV
Scp-1 inhibitor: inhibitors of human Scp-1 phosphatase | AID 493091 | 0.88% of 340,000 active | inhibition, % at 20 µM | Recombinant Scp1, phosphopeptide, malachite green phosphate absorbance;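 active = inhibition above about 50% at 20 µM, limit read from the data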;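 note: plate controls were DMSO wells with enzyme for no effect and wells lacking enzyme for full effect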
Target sequence (Q9GZU7 76-261 limits assumed): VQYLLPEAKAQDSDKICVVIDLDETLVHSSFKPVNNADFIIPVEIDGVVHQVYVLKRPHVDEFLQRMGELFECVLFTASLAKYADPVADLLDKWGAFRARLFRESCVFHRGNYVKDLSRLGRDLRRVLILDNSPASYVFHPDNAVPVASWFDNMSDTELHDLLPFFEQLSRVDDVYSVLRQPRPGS
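Test system: SCP-1 phosphatase catalytic domain, residues 76-261 | Compound dosing: One concentration, 20 µM, with 1.0% DMSO | Schedule: 45 min room-temperature reaction, 5 min colour, 30 min stabiliser | Detection: Absorbance at 630 nm | Read-out basis: % inhibition of SCP-1 phosphate liberation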
LMPTP block: blocks human LMPTP phosphatase | recombinant LMPTP-A, OMFP fluorogenic substrate, fluorescence intensity | inhibition, % at 20 µM | 0.22% of 360,000 active | AID 651560;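 active = compounds that cut the enzyme signal by at least half of the control window in the single-dose screen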;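 note: plate controls were DMSO wells with enzyme plus substrate for no effect and substrate without enzyme for full effect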
Target sequence (P24666 whole entry, looked up): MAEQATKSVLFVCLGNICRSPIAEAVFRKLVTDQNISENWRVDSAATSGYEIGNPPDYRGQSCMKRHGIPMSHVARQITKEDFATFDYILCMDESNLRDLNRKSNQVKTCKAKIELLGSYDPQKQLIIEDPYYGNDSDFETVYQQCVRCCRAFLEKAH
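Material: LMPTP-A; amount: 0.625 nM enzyme; doses: single 20 µM dose; times: reaction 50 min, room temperature, dark; technique: fluorescence intensity of OMFP turnover product; benchmarks: no-enzyme and uninhibited controls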
STEP block: blocks human striatal-enriched tyrosine phosphatase | 0.25% of 360,000 active | P54829 | recombinant STEP, OMFP fluorogenic substrate, fluorescence | inhibition, % at 20 µM;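 active = inhibition at 20 µM, scaled per plate between control wells, above about 37%, limit read from the data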;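 note: 0% = DMSO with enzyme and substrate and 100% = substrate only without enzyme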
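medium = Bis-Tris buffer pH 6.0, 2.5 mM DTT, 0.005% Tween 20 | test system = STEP (striatal-enriched tyrosine phosphatase) enzyme, cell-free | measure = normalized % inhibition | compound dosing = 20 µM, 1% DMSO | also added = 25 µM OMFP | schedule = reaction 20 min, ambient temperature | measured by = fluorescence read at 480 nm ex / 540 nm em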
Beacon interf DR: shows spectral interference in the DNMT1 beacon assay; IC50, µM; molecular beacon fluorescence, spectral interference counter-screen; shares compounds with DNMT1 inh; 200 tested, under 10 active
DNMT1 confirm: confirmation of human DNMT1 inhibitors. DNMT1 molecular beacon HinP1I cleavage, fluorescence. inhibition, % at 10 µM. 8% of 2,300 active. shares compounds with DNMT1 inh;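 active = average inhibition of at least 30% in the single-concentration confirmation test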
DNMT1 interf: counter-screen for DNMT1 inhibitors: spectral interference; activation (fluorescence interference), % at 10 µM; 1% of 2,300 active; shares compounds with DNMT1 inh; DNMT1 molecular beacon spectral interference counterscreen, fluorescence 485/520; AID 602387;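 active = activation of at least 30% at 10 µM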;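 note: DNMT1 catalytic domain with a HinP1I cleavage step and a FAM/dabcyl DNA beacon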
STEP conf: confirmation of human STEP phosphatase inhibitors; shares compounds with STEP block; recombinant STEP, OMFP fluorogenic substrate, fluorescence; inhibition, % at 20 µM; 32% of 520 active;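 note: 0% = enzyme with substrate plus DMSO and 100% = substrate without enzyme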
Starred values were filed as active, the others as inactive. Unless noted, the rule behind the calls is not given here.

O=C1NC(=S)NC(=O)C1=Cc1cccn1-c1ccc(O)cc1 was read as DNMT1 inh 84.3*, SUMO1-SIM PPI 11.3, Scp-1 inhibitor 55.5*, LMPTP block 32.4, STEP block 3.1, Beacon interf DR >99, DNMT1 confirm 65.0* and DNMT1 interf -4.3.
Screening Cc1ccc(Cn2cc(C=O)c(-c3ccc(C)cc3)n2)cc1 returned DNMT1 inh 2.3, SUMO1-SIM PPI 3.4, Scp-1 inhibitor -9.6, LMPTP block 3.3, STEP block 73.5* and STEP conf 26.8*.
For CC(C)C1(C)N=C(c2ncccc2C(=O)O)NC1=O (stereo not given) the results were DNMT1 inh 93.7*, SUMO1-SIM PPI -1.8, Scp-1 inhibitor -10.7, LMPTP block -2.4, STEP block -1.3, DNMT1 confirm 1.6 and DNMT1 interf 3.3.
`CN1CCC2(CC1)N=C(c1ccc(F)cc1)C(=S)N2` gave DNMT1 inh 1.1, SUMO1-SIM PPI -2.9, Scp-1 inhibitor -1.3, LMPTP block 0.9, STEP block 78.3* and STEP conf 27.8*.
For CN1CN(c2cccc([N+](=O)[O-])c2)CN=C1N[N+](=O)[O-] the results were DNMT1 inh 1.0, SUMO1-SIM PPI -15.4, Scp-1 inhibitor -3.3, LMPTP block -1.2 and STEP block -3.2.
C=CCSc1nc2c(c(-c3ccsc3)c1C#N)CN(C)CC2 was read as DNMT1 inh 51.9*, SUMO1-SIM PPI -44.4, Scp-1 inhibitor -3.8, LMPTP block 23.4, STEP block 1.2, DNMT1 confirm 1.5 and DNMT1 interf 2.8.
For Cc1cc(O)c(CN2CC=C(c3ccccc3)CC2)cc1C(C)C the results were DNMT1 inh 1.9, SUMO1-SIM PPI -0.2, Scp-1 inhibitor 6.6, LMPTP block 1.0 and STEP block 1.2.
For ClCCOCOCCCl the results were DNMT1 inh -2.3, SUMO1-SIM PPI 1.6, Scp-1 inhibitor -6.3, LMPTP block -0.8 and STEP block 1.0.
For CN1CCc2cc(O)cc3c2[C@H]1Cc1ccc(O)c(O)c1-3 the results were DNMT1 inh -2.2, SUMO1-SIM PPI -4.1, Scp-1 inhibitor -16.4, LMPTP block 0.9 and STEP block 2.3.
Screening O=C(Cc1c[nH]c2ccccc12)NNCc1ccc(N(CCCl)CCCl)cc1 returned DNMT1 inh -2.0, SUMO1-SIM PPI -4.2, Scp-1 inhibitor 3.3, LMPTP block 0.1 and STEP block -1.6.
COc1cc2c3c(c1OC)-c1cc(O)ccc1CC3NCC2 (stereo not given) was read as DNMT1 inh 0.5, SUMO1-SIM PPI 1.2, Scp-1 inhibitor -7.5, LMPTP block -0.7 and STEP block 6.8.
Screening CC[C@H]1CN2CCC1C[C@@H]2[C@H](O)c1ccnc2ccc(OC)cc12 (stereo not given in full) returned DNMT1 inh -1.3, SUMO1-SIM PPI -0.4, Scp-1 inhibitor -9.0, LMPTP block -1.9 and STEP block -3.5.
Screening O=C(O)C1C2CCC(O2)C1C(=O)Nc1cccc(Br)c1 (stereo not given) returned DNMT1 inh 78.6*, SUMO1-SIM PPI 0.8, Scp-1 inhibitor -9.4, LMPTP block -0.2, STEP block 0.5, DNMT1 confirm 2.9 and DNMT1 interf 4.4.
Screening Cc1ccc(N2C(=O)NC(=O)/C(=C/C=C/c3ccco3)C2=O)cc1 returned DNMT1 inh 30.0, SUMO1-SIM PPI 5.9, Scp-1 inhibitor 6.2, LMPTP block -0.1 and STEP block -0.6.
Screening CC(=O)N1Cc2cnnn2-c2ccccc2C1(C#N)Cc1ccccc1 (stereo not given) returned DNMT1 inh 2.2, SUMO1-SIM PPI 3.4, Scp-1 inhibitor -0.1, LMPTP block -0.5 and STEP block -4.3.
For O=c1[nH]c(O)c(/C=C2\C=Nc3ccc(OCc4ccccc4)cc32)c(=O)[nH]1 the results were DNMT1 inh 71.0*, SUMO1-SIM PPI 3.8, Scp-1 inhibitor -4.5, LMPTP block 1.4, STEP block -0.5, DNMT1 confirm 8.0 and DNMT1 interf -0.4.
CCN(CC(=O)Nc1ccc(C#N)c(Cl)c1)CC(=O)NC1CCS(=O)(=O)C1 (stereo not given) was read as DNMT1 inh -0.8, SUMO1-SIM PPI 0.1, Scp-1 inhibitor 18.4, LMPTP block -0.5 and STEP block -0.5.
`Cc1ccsc1/C=C1\C(=O)NC(=S)N(C)C1=O` gave DNMT1 inh 3.8, SUMO1-SIM PPI 7.0, Scp-1 inhibitor 6.0, LMPTP block -0.7 and STEP block 0.6.
`CC(=O)N1CCCSC1=Nc1ccccc1` gave DNMT1 inh 2.3, SUMO1-SIM PPI 3.9, Scp-1 inhibitor -7.4, LMPTP block -1.9 and STEP block -0.3.
For CC[C@H]1CN2CCC1C[C@H]2[C@H](O)c1ccnc2ccc(OC)cc12 (stereo not given in full) the results were DNMT1 inh 44.8, SUMO1-SIM PPI 55.5*, Scp-1 inhibitor -8.8, LMPTP block 65.1*, STEP block 48.2* and STEP conf 9.4.
`Cc1ncoc1C(=O)NCC1=C(c2ccc(S(C)(=O)=O)cc2)C[C@@H]2CC[C@H]1N2CCOc1ccccc1` gave DNMT1 inh 4.5, SUMO1-SIM PPI -3.3, LMPTP block 0.1 and STEP block -3.9.
COc1nc2ccccc2c(=O)n1-c1ccc(C)cc1 was read as DNMT1 inh 87.8*, SUMO1-SIM PPI 3.0, Scp-1 inhibitor -1.7, LMPTP block 0.8, STEP block -2.5, DNMT1 confirm 1.3 and DNMT1 interf 3.1.
CN1C(=O)/C(=C/c2cccn2-c2ccc3ccccc3c2)C(=O)NC1=S was read as DNMT1 inh 80.7*, SUMO1-SIM PPI 15.1, Scp-1 inhibitor -4.3, LMPTP block 5.8, STEP block 5.9, DNMT1 confirm 3.6 and DNMT1 interf -3.5.
`Cc1ccc(N2C(=O)NC(=O)/C(=C\c3cc(C)n(-c4sc5c(c4C#N)CCCC5)c3C)C2=O)cc1` gave DNMT1 inh 70.1*, SUMO1-SIM PPI 51.2*, Scp-1 inhibitor 2.1, LMPTP block 2.0, STEP block 3.2, Beacon interf DR >99, DNMT1 confirm 20.3 and DNMT1 interf -4.8.
`CCCCOCCCn1c(N)c(C(=O)OCCOC)c2nc3ccccc3nc21` gave DNMT1 inh 51.9*, SUMO1-SIM PPI 39.9*, Scp-1 inhibitor 3.9, LMPTP block 2.7, STEP block 0.8, DNMT1 confirm 1.4 and DNMT1 interf 0.3.
For CNCC(=O)c1ccc(O)c(O)c1 the results were DNMT1 inh 2.4, SUMO1-SIM PPI 2.9, LMPTP block 55.7* and STEP block 2.2.
Screening COc1ccccc1Cn1c(SCC#N)nc2cc(C(=O)N3CCC4(CC3)OCCO4)ccc2c1=O returned DNMT1 inh 1.6, SUMO1-SIM PPI 2.2, Scp-1 inhibitor 13.7, LMPTP block -0.1 and STEP block -2.8.
